From ChEMBL document CHEMBL4152234, “Aminobenzothiazole derivatives stabilize the thermolabile p53 cancer mutant Y220C and show anticancer activity in p53-Y220C cell lines” (Eur J Med Chem, 2018)
Calls of active or inactive are those of the source. The rule behind the calls is not given here.

What was measured:
[1] = system: Cellular tumor antigen p53 (Homo sapiens), P04637 [Y220C]; assay: Activation of p53 Y220C mutant in human NUGC3 cells assessed as change in ATR mRNA level at 60 uM after 18 hrs by RT-PCR method relative to control; type: cell-based
In short: (§1)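 p53 signalling qPCR array covering 84 genes. Cells were exposed for 18 h, with 0.5% DMSO in both compound and control samples. Total RNA was extracted and purified. Fold-changes were calculated by ΔΔCt using β2-microglobulin (B2M) as the housekeeping gene. Two independent biological replicates were run per cell line.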

[2] = system: Cellular tumor antigen p53 (Homo sapiens), P04637 [Y220C]; assay: Activation of p53 Y220C mutant in human NUGC3 cells assessed as change in APAF1 mRNA level at 60 uM after 18 hrs by RT-PCR method relative to control; type: cell-based; in short: as §1
[3] = system: Cellular tumor antigen p53 (Homo sapiens), P04637 [Y220C]; assay: Activation of p53 Y220C mutant in human NUGC3 cells assessed as change in BRCA1 mRNA level at 60 uM after 18 hrs by RT-PCR method relative to control; type: cell-based; in short: as §1
[4] = system: Cellular tumor antigen p53 (Homo sapiens), P04637 [Y220C]; assay: Activation of p53 Y220C mutant in human NUGC3 cells assessed as change in FAS mRNA level at 60 uM after 18 hrs by RT-PCR method relative to control; type: cell-based; in short: as §1
[5] = system: Cellular tumor antigen p53 (Homo sapiens), P04637 [Y220C]; assay: Activation of p53 Y220C mutant in human NUGC3 cells assessed as change in TNFRSF10B mRNA level at 60 uM after 18 hrs by RT-PCR method relative to control; type: cell-based
In short: (§2)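 p53 signalling qPCR array covering 84 p53 pathway genes. Cells were exposed for 18 h, and compound and control wells both held 0.5% DMSO. Total RNA was extracted and purified. Fold-changes were calculated by the ΔΔCt method against the untreated sample, with β2-microglobulin (B2M) as the housekeeping gene. Each cell line was run in two independent biological replicates.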

[6] = system: Cellular tumor antigen p53 (Homo sapiens), P04637 [Y220C]; assay: Activation of p53 Y220C mutant in human NUGC3 cells assessed as change in E2F1 mRNA level at 60 uM after 18 hrs by RT-PCR method relative to control; type: cell-based; in short: as §1
[7] = system: Cellular tumor antigen p53 (Homo sapiens), P04637 [Y220C]; assay: Activation of p53 Y220C mutant in human NUGC3 cells assessed as change in PPM1D mRNA level at 60 uM after 18 hrs by RT-PCR method relative to control; type: cell-based; in short: as §2
[8] = system: Cellular tumor antigen p53 (Homo sapiens), P04637 [Y220C]; assay: Activation of p53 Y220C mutant in human NUGC3 cells assessed as change in DNMT1 mRNA level at 60 uM after 18 hrs by RT-PCR method relative to control; type: cell-based; in short: as §1
[9] = system: Cellular tumor antigen p53 (Homo sapiens), P04637 [Y220C]; assay: Activation of p53 Y220C mutant in human NUGC3 cells assessed as change in TP53BP2 mRNA level at 60 uM after 18 hrs by RT-PCR method relative to control; type: cell-based; in short: as §2
[10] = system: Cellular tumor antigen p53 (Homo sapiens), P04637 [Y220C]; assay: Activation of p53 Y220C mutant in human NUGC3 cells assessed as change in TNFRSF10D mRNA level at 60 uM after 18 hrs by RT-PCR method relative to control; type: cell-based; in short: as §2
[11] = system: Cellular tumor antigen p53 (Homo sapiens), P04637 [Y220C]; assay: Activation of p53 Y220C mutant in human NUGC3 cells assessed as change in CCNE1 mRNA level at 60 uM after 18 hrs by RT-PCR method relative to control; type: cell-based; in short: as §1
[12] = system: Cellular tumor antigen p53 (Homo sapiens), P04637 [Y220C]; assay: Activation of p53 Y220C mutant in human NUGC3 cells assessed as change in WT1 mRNA level at 60 uM after 18 hrs by RT-PCR method relative to control; type: cell-based; in short: as §2
[13] = system: Cellular tumor antigen p53 (Homo sapiens), P04637 [Y220C]; assay: Activation of p53 Y220C mutant in human NUGC3 cells assessed as change in ADGRB1 mRNA level at 60 uM after 18 hrs by RT-PCR method relative to control; type: cell-based; in short: as §1
[14] = biological target: T1, Cellular tumor antigen p53 (Homo sapiens, UniProt P04637); assay: Activation of p53 in human NUGC4 cells assessed as change in APAF1 mRNA level at 60 uM after 18 hrs by RT-PCR method relative to control; type: cell-based; settings: read-out: FC; in short: as §2
[15] = biological target: T1, Cellular tumor antigen p53; assay: Activation of p53 in human NUGC4 cells assessed as change in CDC25A mRNA level at 60 uM after 18 hrs by RT-PCR method relative to control; type: cell-based; settings: read-out: FC
In short: (§3)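 p53 signaling qPCR array of 84 p53-pathway genes. Cells were treated in 6-well plates for 18 h with 0.5% DMSO in compound and control samples. Total RNA was extracted and fold-changes were obtained by the ΔΔCt method against untreated control, with β2-microglobulin (B2M) as housekeeping gene. Two independent biological replicates per cell line.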

[16] = biological target: T1, Cellular tumor antigen p53; assay: Activation of p53 in human NUGC4 cells assessed as change in SESN2 mRNA level at 60 uM after 18 hrs by RT-PCR method relative to control; type: cell-based; settings: read-out: FC
[17] = biological target: T1, Cellular tumor antigen p53; assay: Activation of p53 in human NUGC4 cells assessed as change in GADD45A mRNA level at 60 uM after 18 hrs by RT-PCR method relative to control; type: cell-based; settings: read-out: FC; in short: as §3
[18] = biological target: T1, Cellular tumor antigen p53; assay: Activation of p53 in human NUGC4 cells assessed as change in HDAC1 mRNA level at 60 uM after 18 hrs by RT-PCR method relative to control; type: cell-based; settings: read-out: FC; in short: as §3
[19] = biological target: T1, Cellular tumor antigen p53; assay: Activation of p53 in human NUGC4 cells assessed as change in TP53BP2 mRNA level at 60 uM after 18 hrs by RT-PCR method relative to control; type: cell-based; settings: read-out: FC
[20] = biological target: T1, Cellular tumor antigen p53; assay: Activation of p53 in human NUGC4 cells assessed as change in BCL2 mRNA level at 60 uM after 18 hrs by RT-PCR method relative to control; type: cell-based; settings: read-out: FC; in short: as §2
[21] = biological target: T1, Cellular tumor antigen p53; assay: Activation of p53 in human NUGC4 cells assessed as change in CASP2 mRNA level at 60 uM after 18 hrs by RT-PCR method relative to control; type: cell-based; settings: read-out: FC; in short: as §3
[22] = biological target: T1, Cellular tumor antigen p53; assay: Activation of p53 in human NUGC4 cells assessed as change in BAI1 mRNA level at 60 uM after 18 hrs by RT-PCR method relative to control; type: cell-based; settings: read-out: FC; in short: as §2
[23] = biological target: T1, Cellular tumor antigen p53; assay: Activation of p53 in human NUGC4 cells assessed as change in PTEN mRNA level at 60 uM after 18 hrs by RT-PCR method relative to control; type: cell-based; settings: read-out: FC
[24] = biological target: T1, Cellular tumor antigen p53; assay: Activation of p53 in human NUGC4 cells assessed as change in BRCA2 mRNA level at 60 uM after 18 hrs by RT-PCR method relative to control; type: cell-based; settings: read-out: FC; in short: as §3
[25] = biological target: T1, Cellular tumor antigen p53; assay: Activation of p53 in human NUGC4 cells assessed as change in JUN mRNA level at 60 uM after 18 hrs by RT-PCR method relative to control; type: cell-based; settings: read-out: FC; in short: as §3
[26] = system: Cellular tumor antigen p53 (Homo sapiens), P04637 [Y220C]; assay: Activation of p53 Y220C mutant in human HuH7 cells assessed as increase in Bax mRNA level at 30 uM after 18 hrs by RT-PCR method; type: cell-based
In short: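 Real-time PCR. Cells were treated for 18 h, with 0.5% DMSO in both compound and control samples. Relative mRNA levels were quantified by the ΔΔCt method as fold-change against the untreated sample. Each sample was measured in triplicate, and data are given as mean ± SEM with an unpaired t-test.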

[27] = system: SW1088; assay: Antiproliferative activity against human SW1088 cells harboring p53 R273C mutant assessed as cell viability at <40 uM after 72 hrs by CellTiter-Glo assay relative to control

In the case of `CCNC(=O)c1c(O)c(I)c(-n2cccc2)c2sc(N(CC)CC)nc12`, the fold change (FC) [1] is reported as 1, the fold change (FC) [2] is reported as 1.2 and the fold change (FC) [3] is reported as 0.6. The fold change (FC) [4] was 2.6, the fold change (FC) [5] was 1.8 and the fold change (FC) [6] was 1. The fold change (FC) [7] was 0.9, the fold change (FC) [8] was 1.2 and the fold change (FC) [9] was 1.8. The fold change (FC) [10] was 1, the fold change (FC) [11] was 1.2 and the fold change (FC) [12] was 1.5. It also gave a fold change (FC) [13] of 1.5, a fold induction at 60 µM [14] of 1 and a fold induction at 60 µM [15] of 0.4. The fold induction at 60 µM [16] was 1.3, the fold induction at 60 µM [17] was 1.7 and the fold induction at 60 µM [18] was 0.8. For the same compound, the fold induction at 60 µM [19] was 0.9, the fold induction at 60 µM [20] was 1.2 and the fold induction at 60 µM [21] was 0.7. The fold induction at 60 µM [22] was 2.9, the fold induction at 60 µM [23] was 1 and the fold induction at 60 µM [24] was 0.6. For the same compound, the fold induction at 60 µM [25] was 0.7, the Activity [26] was “Active” and the Activity [27] was greater than 80%.
